Experimental data taken from ChEMBL document CHEMBL5705899 (Biochem J, 2014).
Calls of active or inactive are those of the source. The calls are words filed in the database; no cut-off is given here.

Columns and labels:
[1] = molecular target: Phosphatidylinositol 4-phosphate 5-kinase type-1 alpha (Homo sapiens, UniProt Q99755); test: Inhibition of PIP5K1A (unknown origin) using D-myo-PIP as substrate incubated for 45 mins by ADP-Glo assay
[2] = molecular target: Maternal embryonic leucine zipper kinase (Homo sapiens) (UniProt Q14680); test: Inhibition of human MELK at 1 uM using RBER-CHKtide as substrate in presence of 33P-ATP by ProQinase assay
[3] = molecular target: Muscle, skeletal receptor tyrosine-protein kinase (Homo sapiens) (UniProt O15146); test: Inhibition of human MUSK at 1 uM using poly(Ala,Glu,Lys,Tyr) as substrate in presence of 33P-ATP by ProQinase assay
[4] = molecular target: CDK3/Cyclin E (Homo sapiens) (UniProt P24864+Q00526); test: Inhibition of human CDK3/CyclinE1 at 1 uM using RBER-CHKtide as substrate in presence of 33P-ATP by ProQinase assay; type: protein-complex assay
[5] = molecular target: Serine/threonine-protein kinase 33 (Homo sapiens) (UniProt Q9BYT3); test: Inhibition of human STK33 at 1 uM using RBER-CHKtide as substrate in presence of 33P-ATP by ProQinase assay
[6] = molecular target: Phosphatidylinositol 4-phosphate 5-kinase type-1 gamma (Homo sapiens, UniProt O60331); test: Inhibition of PIP5K1C (unknown origin) using D-myo-PIP as substrate incubated for 45 mins by ADP-Glo assay
Outline: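 Substrates were 14 μM PtdIns 4-phosphate and 20 μM ATP, with inhibitor at varying concentrations. Reactions ran 45 min at ambient temperature, then luminescence detection was done as for the PI4K assays.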

[7] = molecular target: Serine/threonine-protein kinase TBK1 (Homo sapiens) (UniProt Q9UHD2); test: Inhibition of recombinant human N-terminal GST-tagged TBK1 (1 to 729 residues) expressed in baculovirus infected Sf21 cells assessed as remaining activity at 1 uM using KKKKERLLDDRHDSGLDSMKDEE as substrate incubated for 30 mins in presence of [gamma-33P]ATP by filter binding method relative to control
[8] = molecular target: Tau-tubulin kinase 1 (Homo sapiens) (UniProt Q5TCY1); test: Inhibition of recombinant human N-terminal GST-tagged TTBK1 (1 to 1321 residues) expressed in Escherichia coli assessed as remaining activity at 1 uM using RRKDLHDDEEDEAMSITA as substrate incubated for 30 mins in presence of [gamma-33P]ATP by filter binding method relative to control
[9] = molecular target: Dual specificity mitogen-activated protein kinase kinase 6 (Homo sapiens) (UniProt P52564); test: Inhibition of recombinant human N-terminal MBP-tagged MKK6 (2 to 334 residues) expressed in Escherichia coli assessed as remaining activity at 1 uM using SAPK2a as substrate incubated for 30 mins in presence of [gamma-33P]ATP by filter binding method relative to control
[10] = molecular target: Serine/threonine-protein kinase tousled-like 2 (Homo sapiens) (UniProt Q86UE8); test: Inhibition of human TLK2 at 1 uM using RB-S6P as substrate in presence of 33P-ATP by ProQinase assay
[11] = molecular target: Phosphatidylinositol 4,5-bisphosphate 3-kinase catalytic subunit delta isoform (Homo sapiens, UniProt O00329); test: Inhibition of PI3Kdelta (unknown origin) using PtdIns(4,5)P2 as substrate preincubated for 20 mins followed by substrate addition and measured after 80 mins by Kinase-Glo assay
[12] = molecular target: Tyrosine-protein kinase receptor TYRO3 (Homo sapiens) (UniProt Q06418); test: Inhibition of human TYRO3 at 1 uM using PolyEY as substrate in presence of 33P-ATP by ProQinase assay
Homo sapiens = organism: Homo sapiens; test: Inhibition of recombinant human MKK1 (2 to 393 residues) expressed in Escherichia coli assessed as remaining activity at 1 uM using MBP as substrate incubated for 30 mins in presence of [gamma-33P]ATP by filter binding method relative to control
[13] = molecular target: Mitogen-activated protein kinase 3 (Homo sapiens) (UniProt P27361); test: (§1) Inhibition of recombinant human N-terminal GST-tagged ERK1 (2 to 379 residues) expressed in Escherichia coli assessed as remaining activity at 1 uM using MBP as substrate incubated for 30 mins in presence of [gamma-33P]ATP by filter binding method relative to control
[14] = molecular target: Receptor tyrosine-protein kinase erbB-2 (Homo sapiens) (UniProt P04626); test: Inhibition of human ERBB2 at 1 uM using polyEY as substrate in presence of 33P-ATP by ProQinase assay
[15] = molecular target: Protein-tyrosine kinase 6 (Homo sapiens) (UniProt Q13882); test: Inhibition of recombinant human N-terminal His6-tagged BRK (1 to 451 residues) expressed in baculovirus infected Sf21 cells assessed as remaining activity at 1 uM using Poly (Glu,Tyr) as substrate incubated for 30 mins in presence of [gamma-33P]ATP by filter binding method relative to control
[16] = molecular target: Maternal embryonic leucine zipper kinase (Homo sapiens) (UniProt Q14680); test: Inhibition of recombinant human N-terminal GST/C-terminal His6-tagged MELK (2 to 651 residues) expressed in Escherichia coli assessed as remaining activity at 1 uM using KKLNRTLSFAEPG as substrate incubated for 30 mins in presence of [gamma-33P]ATP by filter binding method relative to control
[17] = molecular target: Diacylglycerol kinase kappa (Homo sapiens) (UniProt Q5KSL6); test: Inhibition of DGKkappa (unknown origin) at 1 uM
[18] = molecular target: CDK2/Cyclin A2 (Homo sapiens) (UniProt P24941+P20248); test: as §1, with “CDK2” for “ERK1”, “298 residues)/N-terminal GST-tagged Cyclin A2 (171 to 432” for “379”, “YSPTSPSYSPTSPSYSPTSPKKK” for “MBP”
[19] = molecular target: Serine/threonine-protein kinase PLK2 (Homo sapiens) (UniProt Q9NYY3); test: Inhibition of human SNK at 1 uM using RBER-GSK3 as substrate in presence of 33P-ATP by ProQinase assay
[20] = molecular target: Tyrosine-protein kinase Lyn (Homo sapiens) (UniProt P07948); test: Inhibition of human LYN at 1 uM using polyEY as substrate in presence of 33P-ATP by ProQinase assay
[21] = molecular target: Serine/threonine-protein kinase 4 (Homo sapiens) (UniProt Q13043); test: Inhibition of human MST1 at 1 uM using RB-CTF as substrate in presence of 33P-ATP by ProQinase assay
[22] = molecular target: Rhodopsin kinase GRK7 (Homo sapiens) (UniProt Q8WTQ7); test: Inhibition of human GRK7 at 1 uM using casein as substrate in presence of 33P-ATP by ProQinase assay
[23] = molecular target: Tyrosine-protein kinase ABL1 (Homo sapiens) (UniProt P00519); test: Inhibition of human ABL1 at 1 uM using poly(Ala,Glu,Lys,Tyr) as substrate in presence of 33P-ATP by ProQinase assay
[24] = molecular target: Serine/threonine-protein kinase pim-3 (Homo sapiens) (UniProt Q86V86); test: Inhibition of recombinant human N-terminal His6-tagged PIM3 (2 to 326 residues) expressed in baculovirus infected Sf21 cells assessed as remaining activity at 1 uM using RSRHSSYPAGT as substrate incubated for 30 mins in presence of [gamma-33P]ATP by filter binding method relative to control

Chain of Maternal embryonic leucine zipper kinase (Homo sapiens) (Q14680 whole entry, looked up, the tested form may be a part): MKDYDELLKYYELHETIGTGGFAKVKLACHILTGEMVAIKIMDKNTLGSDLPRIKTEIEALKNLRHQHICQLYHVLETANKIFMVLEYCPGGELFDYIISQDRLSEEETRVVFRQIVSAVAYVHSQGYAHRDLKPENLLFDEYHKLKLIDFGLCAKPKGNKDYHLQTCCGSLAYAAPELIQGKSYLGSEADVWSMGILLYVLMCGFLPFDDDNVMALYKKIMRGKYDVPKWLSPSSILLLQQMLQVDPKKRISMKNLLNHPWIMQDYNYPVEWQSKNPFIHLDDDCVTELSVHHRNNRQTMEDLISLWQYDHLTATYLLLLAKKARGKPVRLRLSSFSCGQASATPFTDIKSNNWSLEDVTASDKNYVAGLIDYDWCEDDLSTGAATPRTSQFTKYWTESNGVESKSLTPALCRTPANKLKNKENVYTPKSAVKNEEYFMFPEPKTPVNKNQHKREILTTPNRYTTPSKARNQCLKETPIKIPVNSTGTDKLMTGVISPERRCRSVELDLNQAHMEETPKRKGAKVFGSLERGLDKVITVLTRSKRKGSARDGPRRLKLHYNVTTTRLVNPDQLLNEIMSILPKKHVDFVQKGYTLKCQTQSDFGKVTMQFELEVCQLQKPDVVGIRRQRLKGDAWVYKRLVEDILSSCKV
Chain of Phosphatidylinositol 4-phosphate 5-kinase type-1 alpha (Q99755 whole entry): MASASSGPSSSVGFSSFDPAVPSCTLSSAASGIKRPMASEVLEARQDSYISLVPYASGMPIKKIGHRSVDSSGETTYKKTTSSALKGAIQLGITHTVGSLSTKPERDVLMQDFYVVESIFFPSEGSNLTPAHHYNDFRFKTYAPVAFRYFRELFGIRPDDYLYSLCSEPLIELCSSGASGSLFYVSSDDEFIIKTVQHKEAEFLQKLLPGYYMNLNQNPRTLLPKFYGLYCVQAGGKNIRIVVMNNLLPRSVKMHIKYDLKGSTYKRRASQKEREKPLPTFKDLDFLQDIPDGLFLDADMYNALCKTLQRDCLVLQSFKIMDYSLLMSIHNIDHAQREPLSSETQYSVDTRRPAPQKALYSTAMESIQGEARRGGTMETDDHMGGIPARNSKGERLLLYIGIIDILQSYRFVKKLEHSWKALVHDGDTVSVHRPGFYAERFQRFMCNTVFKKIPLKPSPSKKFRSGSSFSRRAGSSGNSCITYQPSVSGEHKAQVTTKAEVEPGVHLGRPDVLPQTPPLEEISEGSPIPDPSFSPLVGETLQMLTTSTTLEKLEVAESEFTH
Chain of CDK3/Cyclin E (Homo sapiens) (P24864 whole entry, looked up): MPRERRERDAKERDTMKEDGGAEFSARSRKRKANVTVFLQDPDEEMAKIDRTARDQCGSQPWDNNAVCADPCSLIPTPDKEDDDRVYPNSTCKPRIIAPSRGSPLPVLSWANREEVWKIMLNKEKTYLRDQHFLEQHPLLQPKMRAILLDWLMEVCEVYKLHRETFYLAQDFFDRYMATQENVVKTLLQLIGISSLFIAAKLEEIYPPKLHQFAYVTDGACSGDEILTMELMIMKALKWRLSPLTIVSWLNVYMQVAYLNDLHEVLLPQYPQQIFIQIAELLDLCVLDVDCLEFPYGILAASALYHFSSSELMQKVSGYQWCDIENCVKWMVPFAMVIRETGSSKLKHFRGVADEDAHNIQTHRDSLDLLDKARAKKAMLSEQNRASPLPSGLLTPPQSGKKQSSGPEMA
Chain of CDK3/Cyclin E (Homo sapiens) (Q00526 whole entry, looked up): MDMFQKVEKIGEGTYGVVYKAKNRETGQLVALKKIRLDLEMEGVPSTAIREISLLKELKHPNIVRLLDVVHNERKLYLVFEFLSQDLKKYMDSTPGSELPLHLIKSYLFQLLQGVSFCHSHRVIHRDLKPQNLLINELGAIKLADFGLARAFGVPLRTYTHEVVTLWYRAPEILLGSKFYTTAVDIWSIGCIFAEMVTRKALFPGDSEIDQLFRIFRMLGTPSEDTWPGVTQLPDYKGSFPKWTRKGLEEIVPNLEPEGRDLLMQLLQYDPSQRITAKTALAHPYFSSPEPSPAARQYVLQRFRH
Chain of Serine/threonine-protein kinase 33 (Homo sapiens) (Q9BYT3 whole entry, looked up): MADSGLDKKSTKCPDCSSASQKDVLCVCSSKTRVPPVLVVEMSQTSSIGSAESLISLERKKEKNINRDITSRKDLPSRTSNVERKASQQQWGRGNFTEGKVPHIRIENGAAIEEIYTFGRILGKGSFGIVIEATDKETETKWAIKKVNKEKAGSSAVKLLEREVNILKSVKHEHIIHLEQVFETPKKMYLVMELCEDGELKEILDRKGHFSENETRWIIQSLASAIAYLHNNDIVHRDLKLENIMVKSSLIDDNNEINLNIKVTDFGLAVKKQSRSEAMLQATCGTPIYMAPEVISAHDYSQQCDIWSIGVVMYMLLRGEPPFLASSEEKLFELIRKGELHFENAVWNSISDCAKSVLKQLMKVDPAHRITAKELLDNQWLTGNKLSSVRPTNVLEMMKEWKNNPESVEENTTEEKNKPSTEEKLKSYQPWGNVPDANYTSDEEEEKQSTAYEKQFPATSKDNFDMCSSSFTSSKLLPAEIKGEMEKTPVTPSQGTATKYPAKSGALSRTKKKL
Chain of Tyrosine-protein kinase ABL1 (Homo sapiens) (P00519 whole entry, the tested form may be a part): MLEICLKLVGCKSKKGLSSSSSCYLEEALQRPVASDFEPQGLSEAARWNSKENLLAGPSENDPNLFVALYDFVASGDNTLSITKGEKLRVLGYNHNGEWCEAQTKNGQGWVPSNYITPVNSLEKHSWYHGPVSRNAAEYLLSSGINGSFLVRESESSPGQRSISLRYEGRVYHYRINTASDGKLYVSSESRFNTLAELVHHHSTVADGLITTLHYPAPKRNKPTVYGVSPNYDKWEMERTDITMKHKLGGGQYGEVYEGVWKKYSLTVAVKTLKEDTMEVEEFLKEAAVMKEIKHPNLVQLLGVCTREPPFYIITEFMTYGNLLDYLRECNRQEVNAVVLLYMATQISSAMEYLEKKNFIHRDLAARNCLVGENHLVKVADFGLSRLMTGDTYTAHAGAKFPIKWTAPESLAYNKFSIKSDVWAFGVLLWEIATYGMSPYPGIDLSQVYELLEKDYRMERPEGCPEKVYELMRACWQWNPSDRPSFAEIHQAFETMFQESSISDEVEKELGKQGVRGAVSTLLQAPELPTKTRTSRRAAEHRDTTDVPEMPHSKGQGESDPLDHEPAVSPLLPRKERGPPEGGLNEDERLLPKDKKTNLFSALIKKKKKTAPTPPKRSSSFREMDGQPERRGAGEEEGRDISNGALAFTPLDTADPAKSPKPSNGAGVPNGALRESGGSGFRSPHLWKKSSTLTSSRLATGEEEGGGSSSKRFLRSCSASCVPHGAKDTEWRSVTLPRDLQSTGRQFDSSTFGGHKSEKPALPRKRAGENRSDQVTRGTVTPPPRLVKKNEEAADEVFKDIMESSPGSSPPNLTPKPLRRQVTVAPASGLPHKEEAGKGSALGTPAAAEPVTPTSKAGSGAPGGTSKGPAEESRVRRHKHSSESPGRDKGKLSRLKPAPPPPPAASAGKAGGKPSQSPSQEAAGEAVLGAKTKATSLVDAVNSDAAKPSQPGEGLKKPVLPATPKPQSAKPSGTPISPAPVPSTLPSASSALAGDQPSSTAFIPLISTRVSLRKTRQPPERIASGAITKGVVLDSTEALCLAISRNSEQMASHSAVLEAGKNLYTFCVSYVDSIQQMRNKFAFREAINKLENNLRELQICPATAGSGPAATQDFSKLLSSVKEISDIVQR
Chain of Tyrosine-protein kinase receptor TYRO3 (Homo sapiens) (Q06418 whole entry, the tested form may be a part): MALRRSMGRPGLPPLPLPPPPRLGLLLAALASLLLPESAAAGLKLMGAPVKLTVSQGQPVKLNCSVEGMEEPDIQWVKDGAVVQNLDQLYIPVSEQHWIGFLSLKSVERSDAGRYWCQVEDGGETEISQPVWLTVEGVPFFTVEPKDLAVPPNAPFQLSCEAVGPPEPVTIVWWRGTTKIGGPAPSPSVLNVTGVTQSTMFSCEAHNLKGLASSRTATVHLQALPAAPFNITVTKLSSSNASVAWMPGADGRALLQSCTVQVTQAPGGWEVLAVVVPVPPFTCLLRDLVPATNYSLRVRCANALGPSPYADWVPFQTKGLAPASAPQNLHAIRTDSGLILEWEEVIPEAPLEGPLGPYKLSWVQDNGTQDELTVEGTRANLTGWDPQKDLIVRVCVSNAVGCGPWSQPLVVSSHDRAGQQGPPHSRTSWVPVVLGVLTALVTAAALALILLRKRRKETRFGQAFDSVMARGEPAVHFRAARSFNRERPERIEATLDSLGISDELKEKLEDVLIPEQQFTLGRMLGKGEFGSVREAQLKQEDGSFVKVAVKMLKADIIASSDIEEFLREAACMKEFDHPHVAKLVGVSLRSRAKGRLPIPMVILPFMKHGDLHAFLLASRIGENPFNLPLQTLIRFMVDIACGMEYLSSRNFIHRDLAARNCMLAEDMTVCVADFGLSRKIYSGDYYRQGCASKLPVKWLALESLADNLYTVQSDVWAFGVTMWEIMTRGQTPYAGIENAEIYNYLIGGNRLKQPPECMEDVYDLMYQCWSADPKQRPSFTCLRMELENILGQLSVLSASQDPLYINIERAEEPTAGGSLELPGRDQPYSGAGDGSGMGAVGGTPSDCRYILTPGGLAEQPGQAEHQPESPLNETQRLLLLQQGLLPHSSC

## CC(C)(O)CNc1ncc(-c2ccnc(Nc3ccnc(Cl)c3)n2)c(CC2CC2)n1
[1]
  IC50: 11300 nM
[2]
  inhibition: inactive
[3]
  inhibition: inactive
[4]
  inhibition: inactive
[5]
  inhibition: inactive
[6]
  IC50: 382 nM
[7]
  Activity: 125%
[8]
  Activity: 106%
[9]
  Activity: 124%
[10]
  inhibition: inactive
[11]
  IC50: 1900 nM
[12]
  inhibition: inactive
Homo sapiens
  Activity: 122%
[13]
  Activity: 108%
[14]
  inhibition: inactive
[15]
  Activity: 103%
[16]
  Activity: 108%
[17]
  inhibition: inactive
[18]
  Activity: 88%
[19]
  inhibition: inactive
[20]
  inhibition: inactive
[21]
  inhibition: inactive
[22]
  inhibition: inactive
[23]
  inhibition: inactive
[24]
  Activity: 114%
